Shown are actives, neighbours in structure and some others; about 2.3% of the full set was active somewhere.
SR-BI DiI inh – blocks mouse SR-BI lipid uptake from DiI-HDL; Q61009; ldlA[mSR-BI] CHO cells, DiI-HDL uptake fluorescence, 3 h; inhibition, % at 12.5 µM; 320,000 tested, 0.96% active; AID 488896;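 active = mean replicate inhibition of at least 70% and a set share of replicates each scoring 70 or more; inconclusive = meets just one of the two criteria; inactive = fails both criteria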;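 note: 0% = median of neutral control wells and 100% = median of positive control wells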
CAL PDZ FP-1 – blocks peptide binding to the human CAL PDZ domain; Q9HD26; purified CAL PDZ, TMR-peptide fluorescence polarization, 1 h; inhibition, % at 24.9 µM; 300,000 tested, 0.92% active;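 active = mean inhibition of at least 30% with at least half of replicates also reaching 30%; inconclusive = no clear call, values can overlap the other calls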;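 note: 0% = DMSO neutral control and 100% = excess unlabeled competitor peptide PRC23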
SR-BI uptake up – enhances SR-BI lipid uptake from DiI-HDL; CHO ldlA[mSR-BI] cells, DiI-HDL uptake fluorescence, 3 h; 100 = double the neutral-control signal; activation, % at 12.5 µM; 320,000 tested, 0.096% active; AID 504775;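 active = mean replicate activation of at least 60% and every replicate at or above 60%; inconclusive = mean or all-replicate condition met, but not both; inactive = mean below 60% and not all replicates reaching 60%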;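 note: 0% = median plate neutral-control signal and 100% = twice that signal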
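Test system: SR-BI-overexpressing, LDLR-lacking CHO cells; Also added: labelled HDL, 10 µg/mL; Measured by: bottom-read cell fluorescence after medium removal, ex 550/em 595 nm; Timing: 3 h uptake period with compound, 37 °C; Buffer or medium: F12, 0.5% BSA, 25 mM HEPES; Doses: single compound concentration, delivered by pin transfer.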
ATG4B inhibitor – blocks human ATG4B protease cleavage of LC3 substrate. AID 504462. inhibition, % at 8.33 µM. Q9Y4P1. 340,000 tested, 0.51% active. ATG4B cleavage of LC3-PLA2, NBD-HPC fluorescence, 1 h; in the data active = inhibition above about 40%
Target sequence (Q9Y4P1 whole entry, looked up): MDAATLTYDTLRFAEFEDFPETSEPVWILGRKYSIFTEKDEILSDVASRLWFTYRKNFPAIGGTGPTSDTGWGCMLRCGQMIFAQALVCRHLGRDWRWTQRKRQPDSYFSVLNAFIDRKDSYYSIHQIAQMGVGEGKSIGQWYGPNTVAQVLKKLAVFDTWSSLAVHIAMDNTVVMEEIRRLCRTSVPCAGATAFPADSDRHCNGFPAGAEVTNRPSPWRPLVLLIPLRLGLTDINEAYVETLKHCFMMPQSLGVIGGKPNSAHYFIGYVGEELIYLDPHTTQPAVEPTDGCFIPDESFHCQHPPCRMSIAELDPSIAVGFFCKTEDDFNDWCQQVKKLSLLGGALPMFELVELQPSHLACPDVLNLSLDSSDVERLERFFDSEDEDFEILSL
CAL PDZ FP-2 – human CAL PDZ-peptide interaction inhibition; Q9HD26; purified CAL PDZ, TMR-peptide fluorescence polarization, 1 h; inhibition, % at 20 µM; 330,000 tested, 0.02% active;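 active = highest replicate inhibition of at least 40%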;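 note: plate controls were DMSO neutral control wells for no effect and unlabeled competitor peptide control wells for full effect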
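material = purified tagged CAL PDZ domain construct (CerCALP) | compound dosing = 20 µM, one dose | times = 1 h at RT | measured by = fluorescence polarization from S- and P-plane intensities, G-factor corrected | read-out = inhibition from polarization loss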
DiI quench – quenches DiI-HDL fluorescence, an SR-BI assay artifact. shares compounds with SR-BI DiI inh. cell-free DiI-HDL fluorescence quenching, 30 min. AC50, µM (series often up to 35 µM), inactives show top-dose activity change, negative = quenching. 470 tested, 20% active. AID 540326;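 active = quenching, a falling signal, with AC50 below a set limit tied to the top valid dose, actives reach about 32 µM in these data; inconclusive = no clear call, values can overlap the other calls; inactive = rising signal, and the rest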
* marks the source's active call; other numbers are inactive results; i = inactive; ? = inconclusive; · = not tested or not shown; ! = not confirmed by another sample.

SMILES | SR-BI DiI inh | CAL PDZ FP-1 | SR-BI uptake up | ATG4B inhibitor | CAL PDZ FP-2 | DiI quench
Cc1ccc(F)cc1NC(=O)C1C2CCC(O2)C1C(=O)O (configuration not stated) | -24 | 1 | 24 | -3 | 0 | -4%
CCC(C)n1ncn(-c2ccc(N3CCN(c4ccc(OCC5COC(Cn6cncn6)(c6ccc(Cl)cc6Cl)O5)cc4)CC3)cc2)c1=O (configuration not stated) | 83*! | -3 | -83 | 2 | 0 | -11%
CCOC(=O)C1=CN(c2cccc(F)c2)C=C(C(=O)OCC)C1c1cc(OC)c(O)c([N+](=O)[O-])c1 | -2 | -4 | 2 | 15 | -2 | 7.7µM*
N#Cc1ccc(C(=O)N2CCC3CC2c2cc(-c4ccccc4)ccc23)cc1 (configuration not stated) | 5 | -1 | -5 | -1 | 1 | -3%
COc1ccc(OC)c(Nc2ccc(Nc3cc(OC)ccc3OC)nn2)c1 | 86* | 0 | -86 | -13 | -1 | 5.1µM*
O=C(Nc1ccc(N2CCOCC2)cc1)c1cc2c(s1)CCCC2 | 100* | -5 | -100 | 1 | 1 | 16µM*
Cc1c(C(=O)N2CC3(CC(c4cccc(NC(=O)CC(c5ccccc5)c5ccccc5)c4)=NO3)C[C@@H]2C(N)=O)cc([N+](=O)[O-])cc1[N+](=O)[O-] (some centres not stated) | 14 | 1 | -14 | -25 | -1 | i
COc1cc(C(=S)N2CCCC2)ccc1OC(=O)c1ccc(Cl)cc1[N+](=O)[O-] | 112* | -1 | -112 | 3 | -4 | -15%
O=C(N[C@@H](Cc1ccc(Br)cc1)C(=O)O)OCC1c2ccccc2-c2ccccc21 | -17 | -3 | 17 | 30 | -2 | ·
COc1ccccc1C(=O)NC(CCSC)C(=O)NNC(=O)c1ccc(F)cc1 (configuration not stated) | 12 | 0 | -12 | -6 | 0 | ·
O=C1NCCOC(=O)[C@H](Cc2ccc(F)cc2)C/C=C\C[C@@H]1CC(=O)N(CCO)Cc1ccccc1 | -9 | -2 | 9 | -1 | -3 | -3%
Cc1ccc(N2CC(C(=O)Nc3nc4ccc(S(C)(=O)=O)cc4s3)CC2=O)cc1C (configuration not stated) | -30 | -3 | 30 | -12 | -4 | ·
COc1ccc(-c2nnc(SCC(=O)Nc3ncc(C(F)(F)F)cc3Cl)n2CC(C)C)cc1 | 25 | -5 | -25 | 2 | -2 | -6%
N#Cc1ccc(CN2CCN(C(=O)c3ccc(S(=O)(=O)NCc4ccco4)cc3)CC2)cc1 | ? | · | -72 | -6 | 1 | 0%
CS(=O)(=O)N1CCc2cc(-c3csc(NC(=O)Cc4ccccc4)n3)ccc21 | ? | 0 | -75 | -25 | -1 | -2%
O=C(CNC(=S)N(Cc1ccccc1)Cc1cccnc1)NCc1ccccc1 | -11 | -2 | 11 | -7 | -3 | ·
CCOC(=O)C1CCN(C(=O)Cn2nc(C)n3nc(-c4ccc(OC)cc4)cc3c2=O)CC1 | 61 | -3 | -61 | 11 | -3 | -1%
O=C(C[C@@H]1C/C=C\C[C@H](NC(=O)OCC2c3ccccc3-c3ccccc32)C(=O)O[C@H](c2ccccc2)CNC1=O)NCCO | 36 | 0 | -36 | -9 | -2 | -10%
NS(=O)(=O)c1cccc(NC(=O)COC(=O)/C=C/c2nc3ccccc3s2)c1 | -11 | -3 | 11 | 8 | -1 | ·
CC(=O)c1c(C)[nH]c(C(=O)OCc2nc3ccsc3c(=O)[nH]2)c1C | 71* | -2 | -71 | -7 | -3 | -6%
CCOC(=O)C1=C(C)NC(=O)NC1c1cc(Br)c(O)c(OC)c1 (configuration not stated) | 4 | -1 | -4 | -11 | · | ·
O=C(O)c1ccc(NC2(C(=O)O)CCCC2)cc1 | 5 | 1 | -5 | 1 | -1 | ·
NC(=O)C1(Nc2ccc(Br)cc2)CCCC1 | -14 | 13 | 14 | 2 | 0 | ·
COc1ccccc1-n1cnc2cc(NCc3ccco3)ccc21 | 76* | -3 | -76 | -2 | -1 | -19%

Screens (PubChem BioAssay)
